Assays:
[1] = test system: Rattus norvegicus; assay: Androgenic activity in ORX rat model assessed as dose required for 50% activity on ventral prostate po administered for 4 days; type: functional, Prostate gland
In short: (§1)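 Hershberger-type model in castrated immature male rats: left untreated one week after castration, then dosed four days (test compounds oral; testosterone propionate sc). Levator ani and ventral prostate weights normalised to body weight; activity % = (W/BW treated − W/BW ORX)/(W/BW sham − W/BW ORX) × 100. A50 = dose giving 50% activity on the tissue.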

[2] = test system: Rattus norvegicus; assay: Anabolic activity in ORX rat model assessed as weight of levator ani muscle at 1 mg/kg/day, sc administered for 4 days; type: functional; conditions: route subcutaneous; in short: as §1
[3] = test system: Rattus norvegicus; assay: Anabolic activity in ORX rat model assessed as dose required for 50% activity on levator ani muscle po administered for 4 days; type: functional; in short: as §1
[4] = test system: Rattus norvegicus; assay: Androgenic activity in ORX rat model assessed as weight of ventral prostate at 1 mg/kg/day, sc administered for 4 days; type: functional, Prostate gland; conditions: route subcutaneous; in short: as §1
[5] = Oral bioavailability in rat at 10 mg/kg and 3 mg/kg, iv; type: ADME, organism-based; conditions: in vivo
In short: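 Absolute oral bioavailability in rats: single oral dose 10 mg/kg in EtOH/PEG400/H₂O (1/79/20, v/v/v) compared with single iv dose 3 mg/kg in DMSO/PEG400/H₂O (1/65/34, v/v/v).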

[6] = test system: Rattus norvegicus; assay: Androgenic activity in ORX rat model assessed as weight of ventral prostate at 10 mg/kg/day, po administered for 4 days; type: functional, Prostate gland; in short: as §1
[7] = test system: Rattus norvegicus; assay: Anabolic activity in ORX rat model assessed as weight of levator ani muscle at 10 mg/kg/day, po administered for 4 days; type: functional; in short: as §1
[8] = test system: Rattus norvegicus; assay: Anabolic activity in ORX rat model assessed as weight of levator ani muscle at 30 mg/kg/day, po administered for 4 days; type: functional; in short: as §1
[9] = test system: Rattus norvegicus; assay: Androgenic activity in ORX rat model assessed as weight of ventral prostate at 30 mg/kg/day, po administered for 4 days; type: functional, Prostate gland; in short: as §1
[10] = Oral bioavailability in monkey; type: ADME, organism-based, Macaca mulatta; conditions: rhesus monkey, in vivo
[11] = Half life in Sprague-Dawley rat at 3 mg/kg, iv; type: ADME, organism-based; design: dose 3 mg/kg, route intravenous; conditions: in vivo
In short: (§2)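 Male Sprague-Dawley rats, single dose: iv 3 mg/kg in DMSO/PEG200/H₂O (1/79/20, v/v/v), or oral 10 mg/kg in EtOH/PEG200/H₂O (1/79/20, v/v/v). Two groups of three rats; N = 2 rats for one arm. CL, T1/2, Vdss, AUC(0−∞) and F derived.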

[12] = Volume of distribution at steady state in Sprague-Dawley rat at 3 mg/kg, iv; type: ADME, organism-based; design: dose 3 mg/kg, route intravenous; conditions: in vivo, read-out: Vdss; in short: as §2
[13] = test system: Rattus norvegicus; assay: […] activity in ORX rat model assessed as activity on ventral prostate at 30 mg/kg/day, po administered for 4 days; type: functional, Prostate gland; in short: as §1
[14] = test system: Rattus norvegicus; assay: […] activity in ORX rat model assessed as increase in prostate weight at 10 mg/kg/day, po administered for 3 months relative to sham-treated control; type: functional, Prostate gland
In short: (§3)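 Rats castrated at seven weeks of age, then given compound orally for three months in a prophylactic setting at 10 mg/kg/day. Levator ani and prostate weights normalised with sham-operated rats set to 100% and ORX rats set to 0%.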

[15] = Clearance in Sprague-Dawley rat at 3 mg/kg, iv; type: ADME, organism-based; design: dose 3 mg/kg, route intravenous; conditions: in vivo; in short: as §2
[16] = Oral bioavailability in Sprague-Dawley rat at 10 mg/kg; type: ADME, organism-based; conditions: in vivo; in short: as §2
[17] = test system: Rattus norvegicus; assay: Anabolic activity in ORX rat model assessed as increase in levator ani muscle weight at 10 mg/kg/day, po administered for 3 months relative to sham-treated control; type: functional; in short: as §3
[18] = Half life in Sprague-Dawley rat at 10 mg/kg, po; type: ADME, organism-based; design: dose 10 mg/kg, route oral; conditions: in vivo; in short: as §2
[19] = AUC (0 to infinity) in Sprague-Dawley rat at 10 mg/kg, po; type: ADME, organism-based; design: time infinity, dose 10 mg/kg, route oral; conditions: plasma
[20] = AUC (0 to infinity) in Sprague-Dawley rat at 3 mg/kg, iv; type: ADME, organism-based; design: dose 3 mg/kg, route intravenous, time infinity; conditions: plasma

CCC(=O)O[C@H]1CC[C@H]2[C@@H]3CCC4=CC(=O)CC[C@]4(C)[C@H]3CC[C@]12C [TESTOSTERONE PROPIONATE] showed an Activity [1] of 0.2 mg/kg/day, an Activity [2] of 99% and an Activity [3] of 0.3 mg/kg/day. For the same compound, the Activity [4] was 73%.
In the case of CCN1C(=O)N(c2ccc(C#N)c(C(F)(F)F)c2)C(=O)C1(CO)c1ccccc1 (racemic), the bioavailability [5] is reported as 76%, the Activity [6] is reported as 59% and the Activity [7] is reported as 112%.
CN1C(=O)N(c2ccc(Cl)c(Cl)c2)C(=O)C1(CO)c1ccccc1 (racemic) gave an Activity [6] of 23% and an Activity [7] of 96%.
In the case of CN1C(=O)N(c2ccc(C#N)c(C(F)(F)F)c2)C(=O)C1(CO)c1ccccc1 (racemic), the Activity [8] is reported as 96%, the Activity [9] is reported as 14% and the bioavailability [5] is reported as 63%. For the same compound, the Activity [6] was 13%.
In the case of CN1C(=O)N(c2ccc(C#N)c(C(F)(F)F)c2)C(=O)C1(C)c1ccc2[nH]ccc2c1 (racemic), the bioavailability [5] is reported as 19%.
Work on CN1C(=O)N(c2ccc(C#N)c(C(F)(F)F)c2)C(=O)C1(C)c1ccc2[nH]cnc2c1 (racemic) yielded a bioavailability [5] of 100%.
CN1C(=O)N(c2ccc(C#N)c(C(F)(F)F)c2)C(=O)C1(CO)c1ccc(F)cc1 (racemic) gave a bioavailability [5] of 87%.
CN1C(=O)N(c2ccc(C#N)c(C(F)(F)F)c2)C(=O)[C@]1(CO)c1ccccc1 gave an Activity [7] of 101%.
For CN1C(=O)N(c2ccc(C#N)c(C(F)(F)F)c2)C(=O)C1(C)c1ccc(O)cc1 (racemic), the Activity [8] was 89%, the Activity [9] was 16% and the bioavailability [5] was 1.5%. For the same compound, the Activity [6] was 8% and the Activity [7] was 68%.
In the case of CN1C(=O)N(c2ccc(C#N)c(C(F)(F)F)c2)C(=O)[C@@]1(C)c1ccc(O)cc1, the Activity [8] is reported as 77%, the Activity [9] is reported as 26% and the bioavailability [5] is reported as less than 9%. The bioavailability [10] was less than 9% and the Activity [6] was 12%.
Work on CN1C(=O)N(c2ccc(C#N)c(C(F)(F)F)c2)C(=O)C1(CO)c1ccc(O)cc1 (racemic) yielded an Activity [8] of 82%, an Activity [9] of 55% and a bioavailability [5] of 15%.
CN1C(=O)N(c2ccc(C#N)c(C(F)(F)F)c2)C(=O)C1(CO)c1ccc(C#N)cc1 (racemic) gave an Activity [6] of 11% and an Activity [7] of 12%.
C#CCN1C(=O)N(c2ccc(C#N)c(C(F)(F)F)c2)C(=O)C1(CO)c1ccccc1 (racemic) showed an Activity [6] of 43% and an Activity [7] of 96%.
For CN1C(=O)N(c2ccc(C#N)c(C(F)(F)F)c2)C(=O)C1(CO)c1cccc(C#N)c1 (racemic), the Activity [6] was 26% and the Activity [7] was 84%.
Compound CN1C(=O)N(c2ccc(C#N)c(C(F)(F)F)c2)C(=O)C1(CO)c1cccc(Cl)c1 (racemic) has an Activity [6] of 16% and an Activity [7] of 66%.
For COc1ccc(C2(CO)C(=O)N(c3ccc(C#N)c(C(F)(F)F)c3)C(=O)N2C)cc1 (racemic), the Activity [8] was 130%, the Activity [9] was 95% and the bioavailability [5] was 25%.
CN1C(=O)N(c2ccc(C#N)c(C(F)(F)F)c2)C(=O)C1(CO)c1ccccc1Cl (racemic) gave an Activity [6] of 7% and an Activity [7] of 26%.
With CN1C(=O)N(c2ccc(C#N)c(C(F)(F)F)c2)C(=O)[C@@]1(CO)c1ccccc1 [GLPG0492] the half-life [11] was 1.5 h, the Activity [8] was 106% and the Vd [12] was 2.5 L/kg. For the same compound, the Activity [9] was 26%, the bioavailability [5] was 56% and the “%max” value [13] was 30%. The Activity [14] was 25%, the clearance [15] was 21.7 mL/min/kg and the Activity [3] was 0.75 mg/kg/day. The bioavailability [16] was 56%, the Activity [6] was 24% and the Activity [17] was 117%. The half-life [18] was 2.2 h, the AUC(0-inf) [19] was 4680 ng·h/mL and the Activity [7] was 101%. For the same compound, the AUC(0-inf) [20] was 2360 ng·h/mL.
Work on CN1C(=O)N(c2ccc(C#N)c(C(F)(F)F)c2)C(=O)C1(CO)c1ccc(Cl)cc1 (racemic) yielded a bioavailability [5] of 99%, an Activity [6] of 0% and an Activity [7] of 35%.
In the case of Cc1cccc(C2(CO)C(=O)N(c3ccc(C#N)c(C(F)(F)F)c3)C(=O)N2C)c1 (racemic), the Activity [6] is reported as 0% and the Activity [7] is reported as 24%.
For CC(C)N1C(=O)N(c2ccc(C#N)c(C(F)(F)F)c2)C(=O)C1(CO)c1ccccc1 (racemic), the Activity [6] was 60% and the Activity [7] was 109%.
